# Laboratory results taken from ChEMBL document CHEMBL1121551, “Amino acid and dipeptide derivatives of daunorubicin. 2. Cellular pharmacology and antitumor activity on L1210 leukemic cells in vitro and in vivo” (1980).
# How the values were obtained:
# Mus musculus [1] = experiment: Chemotherapeutic activity was evaluated by measuring percent change in weight on day 8 at 60 mg/kg/day, sc; assay type: functional
# Summary of the method: (§1)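 Drugs were given iv on days 1 and 2 at the stated daily dose. Average tumor diameter was estimated daily with calipers, and body weight change was recorded on day 8. Results from several experiments are given as mean ± SD.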
# Mus musculus [2] = experiment: Chemotherapeutic activity was evaluated by measuring number of survivors on day 30 / total number of mice at 60 mg/kg/day, sc; 0/18; assay type: functional
# Mus musculus [3] = experiment: Chemotherapeutic activity was evaluated by measuring mean tumor diameter on day 8 at 60 mg/kg/day, iv
# Mus musculus [4] = experiment: Chemotherapeutic activity was evaluated by measuring the percent increase in life span of female DBA2 mice intravenously inoculated with L1210 leukemia at 50(mg/kg)/day, iv; assay type: functional
# Summary of the method: (§2)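 Female DBA2 mice given 10^4 L1210 cells iv on day 0; cells harvested from a 6- to 8-day-old ascitic L1210 form. Drug given iv on days 1 and 2 at the stated daily dose. Read-outs are % increase in life span and the number of mice alive on day 30 over the total.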
# Mus musculus [5] = experiment: Chemotherapeutic activity was evaluated by measuring percent change in weight on day 8 at 66 mg/kg/day, sc; assay type: functional; summary of the method: as §1
# Mus musculus [6] = experiment: Chemotherapeutic activity was evaluated by measuring mean tumor diameter on day 8 at 66 mg/kg/day, iv
# Mus musculus [7] = experiment: Percent increase in life span of female DBA2 mice subcutaneously inoculated with L1210 leukemia at 66 mg/kg/day, iv
# Mus musculus [8] = experiment: Chemotherapeutic activity was evaluated by measuring mean tumor diameter on day 12 at 66 mg/kg/day, iv
# Mus musculus [9] = experiment: Chemotherapeutic activity was evaluated by measuring percent change in weight on day 8 at 50(mg/kg)/day, iv; assay type: functional
# Summary of the method: (§3)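 Female DBA2 mice were inoculated iv on day 0 with 10^4 L1210 leukemic cells. Drugs were given iv on days 1 and 2 at the stated daily dose. Percent body weight change was recorded on day 8, and weight loss served as the index of general toxicity.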
# Mus musculus [10] = experiment: Chemotherapeutic activity was evaluated by measuring number of survivors on day 30 / total number of mice at 50(mg/kg)/day, iv; 0/7; assay type: functional; summary of the method: as §2
# Mus musculus [11] = experiment: Chemotherapeutic activity was evaluated by measuring number of survivors on day 30 / total number of mice at 66 mg/kg/day, sc; 0/9; assay type: functional
# Mus musculus [12] = experiment: Percent increase in life span of female DBA2 mice subcutaneously inoculated with L1210 leukemia at 60 mg/kg/day, iv
# Mus musculus [13] = experiment: Chemotherapeutic activity was evaluated by measuring mean tumor diameter on day 12 at 10 mg/kg/day, iv
# Mus musculus [14] = experiment: Chemotherapeutic activity was evaluated by measuring number of survivors on day 30 / total number of mice at 11 mg/kg/day, sc; 3/37; assay type: functional
# Mus musculus [15] = experiment: Chemotherapeutic activity was evaluated by measuring the percent increase in life span of female DBA2 mice intravenously inoculated with L1210 leukemia at 10 mg/kg/day, iv; assay type: functional; summary of the method: as §2
# Mus musculus [16] = experiment: Chemotherapeutic activity was evaluated by measuring number of survivors on day 30 / total number of mice at 10 mg/kg/day, iv; 0/18; assay type: functional; summary of the method: as §2
# Mus musculus [17] = experiment: Chemotherapeutic activity was evaluated by measuring the percent increase in life span of female DBA2 mice intravenously inoculated with L1210 leukemia at 11 mg/kg/day, iv; assay type: functional; summary of the method: as §2
# Mus musculus [18] = experiment: Chemotherapeutic activity was evaluated by measuring number of survivors on day 30 / total number of mice at 12(mg/kg)/day, iv; 6/34; assay type: functional; summary of the method: as §2
# Mus musculus [19] = experiment: Chemotherapeutic activity was evaluated by measuring the percent increase in life span of female DBA2 mice subcutaneously inoculated with L1210 leukemia at 12(mg/kg)/day, sc; assay type: functional
# Mus musculus [20] = experiment: Percent increase in life span of female DBA2 mice subcutaneously inoculated with L1210 leukemia at 10 mg/kg/day, iv
# Mus musculus [21] = experiment: Chemotherapeutic activity was evaluated by measuring mean tumor diameter on day 12 at 12(mg/kg)/day, sc; assay type: functional
# Mus musculus [22] = experiment: Chemotherapeutic activity was evaluated by measuring mean tumor diameter on day 12 at 11 mg/kg/day, iv
# Mus musculus [23] = experiment: Chemotherapeutic activity was evaluated by measuring percent change in weight on day 8 at 10 mg/kg/day, sc; assay type: functional; summary of the method: as §1
# Mus musculus [24] = experiment: Chemotherapeutic activity was evaluated by measuring percent change in weight on day 8 at 11 mg/kg/day, sc; assay type: functional; summary of the method: as §1
# Mus musculus [25] = experiment: Chemotherapeutic activity was evaluated by measuring percent change in weight on day 8 at 12(mg/kg)/day, sc; assay type: functional
# Mus musculus [26] = experiment: Percent increase in life span of female DBA2 mice subcutaneously inoculated with L1210 leukemia at 11 mg/kg/day, iv
# Mus musculus [27] = experiment: Chemotherapeutic activity was evaluated by measuring percent change in weight on day 8 at 10 mg/kg/day, iv; assay type: functional; summary of the method: as §3
# Mus musculus [28] = experiment: Chemotherapeutic activity was evaluated by measuring mean tumor diameter on day 8 at 11 mg/kg/day, iv
# Mus musculus [29] = experiment: Chemotherapeutic activity was evaluated by measuring number of survivors on day 30 / total number of mice at 12(mg/kg)/day, sc; 3/36; assay type: functional
# Mus musculus [30] = experiment: Chemotherapeutic activity was evaluated by measuring number of survivors on day 30 / total number of mice at 10 mg/kg/day, sc; 0/58; assay type: functional
# Mus musculus [31] = experiment: Chemotherapeutic activity was evaluated by measuring the percent increase in life span of female DBA2 mice intravenously inoculated with L1210 leukemia at 12(mg/kg)/day, iv; assay type: functional; summary of the method: as §2
# Mus musculus [32] = experiment: Chemotherapeutic activity was evaluated by measuring mean tumor diameter on day 8 at 10 mg/kg/day, iv
# Mus musculus [33] = experiment: Chemotherapeutic activity was evaluated by measuring percent change in weight on day 8 at 12(mg/kg)/day, iv; assay type: functional; summary of the method: as §3
# Mus musculus [34] = experiment: Chemotherapeutic activity was evaluated by measuring number of survivors on day 30 / total number of mice at 11 mg/kg/day, iv; 0/37; assay type: functional; summary of the method: as §2
# Mus musculus [35] = experiment: Chemotherapeutic activity was evaluated by measuring percent change in weight on day 8 at 11 mg/kg/day, iv; assay type: functional; summary of the method: as §3
smiles,measurement,setting,value
COc1cccc2c1C(=O)c1c(O)c3c(c(O)c1C2=O)C[C@@](O)(C(C)=O)C[C@@H]3O[C@H]1C[C@H](NC(=O)[C@H](C)N)[C@H](O)[C@H](C)O1,Weight change,Mus musculus [1],-5.9%
same,Survivors,Mus musculus [2],0
same,Diameter,Mus musculus [3],1.3 mm
same,Increase in life-span,Mus musculus [4],14%
same,Weight change,Mus musculus [5],-8.5%
same,Diameter,Mus musculus [6],0 mm
same,Increase in life-span,Mus musculus [7],61%
same,Diameter,Mus musculus [8],4.2 mm
same,Weight change,Mus musculus [9],-4.4%
same,Survivors,Mus musculus [10],0
same,Survivors,Mus musculus [11],0
same,Increase in life-span,Mus musculus [12],37%
COc1cccc2c1C(=O)c1c(O)c3c(c(O)c1C2=O)C[C@@](O)(C(C)=O)C[C@@H]3O[C@H]1C[C@H](N)[C@H](O)[C@H](C)O1 [DAUNORUBICIN],Diameter,Mus musculus [13],4.1 mm
same,Survivors,Mus musculus [14],3
same,Increase in life-span,Mus musculus [15],42%
same,Survivors,Mus musculus [16],0
same,Increase in life-span,Mus musculus [17],66%
same,Survivors,Mus musculus [18],6
same,Increase in life-span,Mus musculus [19],83%
same,Increase in life-span,Mus musculus [20],65%
same,Diameter,Mus musculus [21],2 mm
same,Diameter,Mus musculus [22],2.9 mm
same,Weight change,Mus musculus [23],-4.3%
same,Weight change,Mus musculus [24],-5.9%
same,Weight change,Mus musculus [25],-6.3%
same,Increase in life-span,Mus musculus [26],67%
same,Weight change,Mus musculus [27],-1.1%
same,Diameter,Mus musculus [28],0.4 mm
same,Survivors,Mus musculus [29],3
same,Survivors,Mus musculus [30],0
same,Increase in life-span,Mus musculus [31],123%
same,Diameter,Mus musculus [32],0.3 mm
same,Weight change,Mus musculus [33],-8.4%
same,Survivors,Mus musculus [34],0
same,Weight change,Mus musculus [35],-3.2%
